# According to ChEMBL document CHEMBL3286109, “Structure-activity relationship studies of indole-based compounds as small molecule HIV-1 fusion inhibitors targeting glycoprotein 41” (J Med Chem, 2014):
# Legend:
# [1] = Binding affinity to HIV1 Envelope glycoprotein gp41 Fe(env2.0)3 using C18FL as probe by fluorescence assay; set-up: species or system Human immunodeficiency virus 1
# [2] = Cytotoxicity against human TZM-bl cells assessed as inhibition of cell viability by resazurin assay; details: read-out: TC50 (the source's name)
# [3] = system: Human immunodeficiency virus 1; assay: Antiviral activity against HIV-1 3B infected in human MAGI-CCR5 cells assessed as inhibition of viral replication after 48 hrs by chemiluminescence assay; assay type: functional, organism-based; details: Human immunodeficiency virus 1, 3B, MAGI-CCR5, 48 h
# [4] = Cytotoxicity against human MAGI-CCR5 cells assessed as inhibition of cell viability by MTS assay; assay type: cell-based; details: read-out: TC50 (the source's name)
# [5] = Inhibition of HIV1 HXB2 gp41-mediated cell-cell fusion between viral envelope-expressing human HL2/3 cells to human TZM-bl cells by luciferase reporter assay; assay type: cell-based; details: Human immunodeficiency virus 1, HXB2, TZM-bl
# [6] = system: Human immunodeficiency virus 1; assay: Antiviral activity against HIV-1 Ba-L infected in human MAGI-CCR5 cells assessed as inhibition of viral replication after 48 hrs by chemiluminescence assay; assay type: functional, organism-based; details: Human immunodeficiency virus 1, Ba-L, MAGI-CCR5, 48 h
# [7] = Cytotoxicity against human PBMC assessed as inhibition of cell viability by MTS assay; assay type: cell-based; details: read-out: TC50 (the source's name)
# [8] = system: Human immunodeficiency virus 1; assay: Antiviral activity against HIV-1 92BR014 subtype B infected in human PBMC assessed as reverse transcriptase activity after 6 days by microtiter plate-based assay; assay type: functional, organism-based; details: Human immunodeficiency virus 1, 92BR014 subtype B, 144 h
# Outline: (§1)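 PBMCs from screened donors, Ficoll-purified, stimulated with 4 μg/mL phytohemagglutinin, kept in 20 U/mL IL-2; cells from two donors pooled, 5 × 10^4 cells/well.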
# [9] = system: Human immunodeficiency virus 1; assay: Antiviral activity against HIV-1 00UG_D26830M4 subtype D infected in human PBMC assessed as reverse transcriptase activity after 6 days by microtiter plate-based assay; assay type: functional, organism-based; details: Human immunodeficiency virus 1, 00UG_D26830M4 subtype D, 144 h; outline: as §1
# [10] = Therapeutic index, ratio of TC50 for human PBMC to EC50 for HIV-1 92BR014 subtype B infected in human PBMC; details: read-out: TI
# Outline: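 Human PBMC from screened donors were Ficoll-purified, stimulated with 4 μg/mL phytohemagglutinin, and kept in 20 U/mL IL-2. Cells from two donors were pooled at 5 × 10^4 cells/well and given nine serial compound dilutions in triplicate, then HIV-1 at a final MOI of about 0.1. TC50 was measured in parallel cultures by MTS viability. TI = TC50/EC50.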
# [11] = Therapeutic index, ratio of TC50 for human PBMC to EC50 for HIV-1 91DJ263 subtype CRF02_AG infected in human PBMC; details: read-out: TI
# [12] = system: Human immunodeficiency virus 1; assay: Antiviral activity against HIV-1 02CM0015BBY subtype CRF02_AG infected in human PBMC assessed as reverse transcriptase activity after 6 days by microtiter plate-based assay; assay type: functional, organism-based; details: Human immunodeficiency virus 1, 02CM0015BBY subtype CRF02_AG, 144 h; outline: as §1
# [13] = Therapeutic index, ratio of TC50 for human PBMC to EC50 for HIV-1 01CM0005BBY subtype CRF02_AG infected in human PBMC; details: read-out: TI
# [14] = Therapeutic index, ratio of TC50 for human PBMC to EC50 for HIV-1 92UG001 subtype D infected in human PBMC; details: read-out: TI
# [15] = system: Human immunodeficiency virus 1; assay: Antiviral activity against HIV-1 92UG001 subtype D infected in human PBMC assessed as reverse transcriptase activity after 6 days by microtiter plate-based assay; assay type: functional, organism-based; details: Human immunodeficiency virus 1, 92UG001 subtype D, 144 h; outline: as §1
# [16] = system: Human immunodeficiency virus 1; assay: Antiviral activity against HIV-1 01CM0005BBY subtype CRF02_AG infected in human PBMC assessed as reverse transcriptase activity after 6 days by microtiter plate-based assay; assay type: functional, organism-based; details: Human immunodeficiency virus 1, 01CM0005BBY subtype CRF02_AG, 144 h; outline: as §1
# [17] = Therapeutic index, ratio of TC50 for human PBMC to EC50 for HIV-1 02CM0015BBY subtype CRF02_AG infected in human PBMC; details: read-out: TI
# [18] = Therapeutic index, ratio of TC50 for human PBMC to EC50 for HIV-1 Ba-L subtype B infected in human PBMC; details: read-out: TI
# [19] = Therapeutic index, ratio of TC50 for human PBMC to EC50 for HIV-1 00UG_D26830M4 subtype D infected in human PBMC; details: read-out: TI
# [20] = system: Human immunodeficiency virus 1; assay: Antiviral activity against HIV-1 Ba-L subtype B infected in human PBMC assessed as reverse transcriptase activity after 6 days by microtiter plate-based assay; assay type: functional, organism-based; details: Human immunodeficiency virus 1, Ba-L subtype B, 144 h; outline: as §1
# [21] = system: Human immunodeficiency virus 1; assay: Antiviral activity against HIV-1 91DJ263 subtype CRF02_AG infected in human PBMC assessed as reverse transcriptase activity after 6 days by microtiter plate-based assay; assay type: functional, organism-based; details: Human immunodeficiency virus 1, 91DJ263 subtype CRF02_AG, 144 h; outline: as §1
# [22] = Retardation factor of the compound using 40% EtOAc/hexanes as solvent system by silca gel chromatography; assay type: physicochemical
# [23] = Retardation factor of the compound using 50% EtOAc/hexanes as solvent system by silca gel chromatography; assay type: physicochemical
compound,measurement,setting,value
COc1ccc(Cn2ccc3ccc(-c4ccc5c(ccn5Cc5cccc(C(=O)O)c5)c4)cc32)cc1,Ki,[1],3 µM
same,CC50,[2],> 100 µM
same,EC50,[3],19 µM
same,CC50,[4],18 µM
same,EC50,[5],7 µM
same,EC50,[6],18 µM
COc1ccc(Cn2ccc3cc(-c4ccc5ccn(Cc6cccc(C(=O)O)c6)c5c4)ccc32)cc1,Ki,[1],4.2 µM
same,CC50,[2],91 µM
same,EC50,[3],8.3 µM
same,CC50,[4],24 µM
same,EC50,[5],3.5 µM
same,EC50,[6],6.9 µM
COc1ccc(Cn2ccc3cc(-c4ccc5c(ccn5Cc5cccc(C(=O)O)c5)c4)ccc32)cc1,Ki,[1],3.9 µM
same,CC50,[2],> 100 µM
same,EC50,[3],20 µM
same,CC50,[4],55 µM
same,EC50,[5],12 µM
same,EC50,[6],18 µM
O=C(O)c1cccc(Cn2ccc3ccc(-c4ccc5ccn(Cc6cccc(C(=O)O)c6)c5c4)cc32)c1,Ki,[1],0.6 µM
same,CC50,[2],> 100 µM
same,EC50,[3],67 µM
same,CC50,[4],> 100 µM
same,EC50,[5],12 µM
same,EC50,[6],58 µM
COC(=O)c1cccc(Cn2ccc3ccc(-c4ccc5ccn(Cc6cccc(C(=O)O)c6)c5c4)cc32)c1,CC50,[7],11.6 µM
same,EC50,[8],0.46 µM
same,EC90,[8],1.43 µM
same,EC50,[9],0.35 µM
same,EC90,[9],0.58 µM
same,selectivity ratio,[10],25.3
same,Ki,[1],0.6 µM
same,selectivity ratio,[11],29.7
same,EC50,[12],0.24 µM
same,EC90,[12],0.52 µM
same,selectivity ratio,[13],39.3
same,selectivity ratio,[14],29.1
same,EC50,[15],0.4 µM
same,EC90,[15],0.99 µM
same,EC50,[16],0.29 µM
same,EC90,[16],0.54 µM
same,selectivity ratio,[17],47.8
same,selectivity ratio,[18],32.2
same,selectivity ratio,[19],33.3
same,EC50,[20],0.36 µM
same,EC90,[20],0.63 µM
same,CC50,[2],53 µM
same,EC50,[3],0.2 µM
same,EC50,[21],0.39 µM
same,EC90,[21],0.92 µM
same,CC50,[4],15 µM
same,EC50,[5],0.2 µM
same,Rf,[22],0.13
same,EC50,[6],0.2 µM
CCOC(=O)c1cccc(Cn2ccc3ccc(-c4ccc5ccn(Cc6cccc(C(=O)O)c6)c5c4)cc32)c1,CC50,[7],> 50 µM
same,EC50,[8],0.43 µM
same,EC90,[8],1.23 µM
same,EC50,[9],0.39 µM
same,EC90,[9],0.57 µM
same,selectivity ratio,[10],> 116
same,Ki,[1],1 µM
same,selectivity ratio,[11],> 141
same,EC50,[12],0.37 µM
same,EC90,[12],0.56 µM
same,selectivity ratio,[13],> 147
same,selectivity ratio,[14],> 141
same,EC50,[15],0.35 µM
same,EC90,[15],1 µM
same,EC50,[16],0.34 µM
same,EC90,[16],0.55 µM
same,selectivity ratio,[17],> 137
same,selectivity ratio,[18],> 121
same,Rf,[23],0.48
same,selectivity ratio,[19],> 128
same,EC50,[20],0.41 µM
same,EC90,[20],0.59 µM
same,CC50,[2],> 50 µM
same,EC50,[3],0.5 µM
same,EC50,[21],0.35 µM
same,EC90,[21],0.58 µM
same,CC50,[4],43 µM
same,EC50,[5],0.7 µM
same,EC50,[6],0.3 µM
NC(=O)c1cccc(Cn2ccc3ccc(-c4ccc5ccn(Cc6cccc(C(=O)O)c6)c5c4)cc32)c1,Ki,[1],0.8 µM
same,CC50,[2],> 100 µM
same,EC50,[3],51 µM
same,CC50,[4],> 100 µM
same,EC50,[5],6 µM
same,EC50,[6],39 µM
O=C(O)c1cccc(Cn2ccc3cc(-c4ccc5ccn(Cc6cccc(C(=O)O)c6)c5c4)ccc32)c1,Ki,[1],0.7 µM
same,CC50,[2],> 100 µM
same,EC50,[3],17 µM
same,CC50,[4],> 100 µM
same,EC50,[5],2 µM
same,EC50,[6],20 µM
O=C(O)c1cccc(Cn2ccc3ccc(-c4ccc5ccn(Cc6ccccc6)c5c4)cc32)c1,Ki,[1],3.5 µM
same,CC50,[2],> 50 µM
same,EC50,[3],4.6 µM
same,CC50,[4],> 100 µM
same,EC50,[5],2 µM
same,EC50,[6],4.4 µM
COc1cccc(Cn2ccc3ccc(-c4ccc5ccn(Cc6cccc(C(=O)O)c6)c5c4)cc32)c1,Ki,[1],1.1 µM
same,CC50,[2],71 µM
same,EC50,[3],0.9 µM
same,CC50,[4],37 µM
same,EC50,[5],1 µM
same,EC50,[6],0.9 µM
COc1cc(Cn2ccc3ccc(-c4ccc5ccn(Cc6cccc(C(=O)O)c6)c5c4)cc32)cc(OC)c1,Ki,[1],0.9 µM
same,CC50,[2],93 µM
same,EC50,[3],1.5 µM
same,CC50,[4],49 µM
same,EC50,[5],2.3 µM
same,EC50,[6],1.5 µM
O=C(O)c1cccc(Cn2ccc3ccc(-c4ccc5ccn(Cc6ccc(C(F)(F)F)cc6)c5c4)cc32)c1,Ki,[1],1 µM
same,CC50,[2],> 50 µM
same,EC50,[3],1 µM
same,CC50,[4],52 µM
same,EC50,[5],2 µM
same,EC50,[6],0.9 µM
O=C(O)c1cccc(Cn2ccc3ccc(-c4ccc5ccn(Cc6ccc(-c7ccccc7)cc6)c5c4)cc32)c1,Ki,[1],2 µM
same,CC50,[2],> 50 µM
same,EC50,[3],2 µM
same,CC50,[4],55 µM
same,EC50,[5],13 µM
same,EC50,[6],2.1 µM
O=C(O)c1cccc(Cn2ccc3ccc(-c4ccc5ccn(Cc6ccc(COc7ccccc7)cc6)c5c4)cc32)c1,Ki,[1],6.2 µM
same,CC50,[2],> 100 µM
same,EC50,[3],32 µM
same,CC50,[4],> 100 µM
same,EC50,[5],17 µM
same,EC50,[6],27 µM
O=C(O)c1cccc(Cn2ccc3ccc(-c4ccc5ccn(Cc6ccc(Oc7ccccc7F)cc6)c5c4)cc32)c1,Ki,[1],9.5 µM
same,CC50,[2],> 100 µM
same,EC50,[3],5.5 µM
same,CC50,[4],> 100 µM
same,EC50,[5],8.2 µM
same,EC50,[6],5.3 µM
Cn1nnc2ccc(Cn3ccc4ccc(-c5ccc6ccn(Cc7cccc(C(=O)O)c7)c6c5)cc43)cc21,Ki,[1],1.5 µM
same,CC50,[2],> 100 µM
same,EC50,[3],9.4 µM
same,CC50,[4],52 µM
same,EC50,[5],2.5 µM
same,EC50,[6],6.6 µM
O=C(O)c1cccc(Cn2ccc3ccc(-c4ccc5cc[nH]c5c4)cc32)c1,Ki,[1],2.7 µM
same,CC50,[2],> 100 µM
same,EC50,[3],47 µM
same,CC50,[4],> 50 µM
same,EC50,[5],15 µM
same,Rf,[22],0.13
same,EC50,[6],60 µM
enfuvirtide,CC50,[7],> 2 µM
same,EC50,[8],> 2 µM
same,EC90,[8],> 2 µM
same,EC50,[9],0.108 µM
same,EC90,[9],0.195 µM
same,selectivity ratio,[11],> 16.6
same,EC50,[12],0.0169 µM
same,EC90,[12],0.0434 µM
same,selectivity ratio,[13],> 110
same,selectivity ratio,[14],> 36
same,EC90,[15],0.0713 µM
same,EC90,[16],0.0558 µM
same,selectivity ratio,[17],> 118
same,selectivity ratio,[18],> 265
same,selectivity ratio,[19],> 18.6
same,EC50,[20],0.00755 µM
same,EC90,[20],0.0236 µM
same,EC50,[21],0.12 µM
same,EC90,[21],0.206 µM
